Data on 28 compounds can be found in ChEMBL document CHEMBL1123793, “Analysis of structure-activity relationships in renin substrate analogue inhibitory peptides” (J Med Chem, 1987).

Broadly, the IC50 is the concentration that inhibits the measured activity by half. Read a low IC50 as greater potency.

*1 amine or outer side, *2 acyl side, *3 side chain or, on linkers, in order; H or OH if unused. Where a SMILES comes first, the peptide text is derived from it. [ ]: non-standard residue; d: D form. The star is where a group is joined. X2 = CC[C@H](C)[C@H](N*)C(=O)NC(=O)[C@@H](N)Cc1ccccc1; Sta = CC(C)C[C@H](N)[C@@H](O)CC(=O)O; X1 = CC(C)CC(N[*:1])C(O)CC(=O)[*:2]; hhPhe = N[C@@H](CCCc1ccccc1)C(=O)O; X3 = CC(=O)[C@H](CCCCN)N*; Orn = NCCC[C@H](N)C(=O)O; Nva = CCC[C@H](N)C(=O)O; For = O=C*

One assay addresses T1, Renin (Rattus norvegicus, UniProt P08424).
T1 sequence (P08424 whole entry): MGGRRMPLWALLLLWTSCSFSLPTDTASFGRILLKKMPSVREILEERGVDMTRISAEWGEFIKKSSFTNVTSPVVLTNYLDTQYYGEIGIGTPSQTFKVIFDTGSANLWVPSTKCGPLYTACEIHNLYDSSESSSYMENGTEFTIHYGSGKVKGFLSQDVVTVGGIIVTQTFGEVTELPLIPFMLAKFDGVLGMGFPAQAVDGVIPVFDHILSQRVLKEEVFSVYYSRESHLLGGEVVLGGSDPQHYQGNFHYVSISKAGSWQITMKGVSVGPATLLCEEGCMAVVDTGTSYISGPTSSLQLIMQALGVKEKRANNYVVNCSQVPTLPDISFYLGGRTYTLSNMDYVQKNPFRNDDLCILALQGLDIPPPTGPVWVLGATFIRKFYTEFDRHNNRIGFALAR
Description: Inhibitory potency on plasma renin obtained from Sprague-Dawley rats. The assay is classed as cell-free. The gist of the method:
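Dog, rabbit or rat plasma was collected into 5 mM EDTA at 0 °C, spun at 4 °C, then given PMSF 5 mM and 8-hydroxyquinoline sulfate 3 mM. Plasma at pH 7.4 with serial inhibitor dilutions was incubated 1 h at 37 °C, with a 0 °C blank. The reaction was quenched at pH 8.5, and angiotensin I was measured by RIA with ¹²⁵I tracer in anti-AI-coated tubes. The ratio is species IC50 divided by human IC50.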
For `CC[C@H](C)[C@H](NC(=O)C[C@H](O)[C@H](CC(C)C)NC(=O)[C@H](Cc1c[nH]cn1)NC(=O)[C@H](Cc1ccccc1)NC(=O)[C@@H]1CCCN1C(=O)[C@H](Cc1c[nH]cn1)NC(=O)[C@@H]1CCCN1)C(=O)N[C@@H](Cc1ccccc1)C(N)=O` (H-PHPFH[Sta]IF-NH2), the concentration for half-maximal inhibition (IC50) is greater than 1000 nM.

In the next assay the target is T2, Renin (Homo sapiens, UniProt P00797).
T2 sequence (P00797 whole entry): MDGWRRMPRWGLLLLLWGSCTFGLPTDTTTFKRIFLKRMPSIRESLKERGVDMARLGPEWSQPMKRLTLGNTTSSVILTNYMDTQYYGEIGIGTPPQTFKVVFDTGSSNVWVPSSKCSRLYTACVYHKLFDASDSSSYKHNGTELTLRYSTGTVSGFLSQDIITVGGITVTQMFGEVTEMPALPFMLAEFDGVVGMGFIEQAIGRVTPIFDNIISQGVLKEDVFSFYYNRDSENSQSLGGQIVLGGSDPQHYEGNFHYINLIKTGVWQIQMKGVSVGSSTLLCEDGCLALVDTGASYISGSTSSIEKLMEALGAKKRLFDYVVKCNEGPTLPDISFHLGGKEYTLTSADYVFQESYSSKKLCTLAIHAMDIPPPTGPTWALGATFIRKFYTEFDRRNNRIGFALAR
Description: Inhibitory activity against human plasma renin. In kind it is cell-free. The gist of the method:
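Pooled human plasma from about 500 hypertensive patients, collected by renal vein catheterization into chilled EDTA, trypsin-activated. PMSF 5 mM, 8-hydroxyquinoline sulfate 3 mM and a further 5 mM EDTA were added, giving about 10 ng AI mL⁻¹ h⁻¹. Plasma at pH 7.4 with serial peptide dilutions was incubated 1 h at 37 °C against a 0 °C blank, quenched at pH 8.5, and angiotensin I was measured by RIA.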
The compound `CC[C@H](C)[C@H](NC(=O)CC(O)C(CC(C)C)NC(=O)[C@H](Cc1ccccc1)NC(=O)[C@H](Cc1ccccc1)NC(=O)[C@@H]1CCCN1)C(=O)NC(=O)[C@@H](N)Cc1ccccc1` (stereo partly drawn) registered an IC50 of 0.43 µM. The compound `CC(C)CC(NC(=O)[C@H](Cc1cnc[nH]1)NC(=O)[C@H](Cc1ccccc1)NC(=O)[C@@H]1CCCN1C(=O)[C@@H](N)Cc1cnc[nH]1)C(O)CC(=O)N[C@H](C(=O)N[C@@H](Cc1ccc(O)cc1)C(=O)N[C@@H](CCCCN)C(=O)O)C(C)C` (stereo partly drawn) (H-HPFH[X1]VYK-OH) yielded an IC50 of 0.4 µM. Still for that read-out and setting: as for `CC[C@H](C)[C@H](NC(=O)CC(O)C(CC(C)C)NC(=O)[C@H](Cc1cnc[nH]1)NC(=O)[C@H](Cc1ccccc1)NC(=O)[C@@H]1CCCN1)C(=O)NC(=O)[C@@H](N)Cc1ccccc1` (stereo partly drawn), the figure is 0.22 µM. The same measure, in the same setting: under `CC[C@H](C)[C@H](NC(=O)[C@H](CCCc1ccccc1)NC(=O)[C@H](CCCCN)NC(=O)[C@H](Cc1ccccc1)NC(=O)[C@@H]1CCCN1C(=O)[C@H](Cc1c[nH]cn1)NC(=O)[C@@H]1CCCN1)C(=O)N[C@@H](Cc1ccccc1)C(N)=O` (H-PHPFK[hhPhe]IF-NH2) stands 3.9 µM.

Regarding `CC[C@H](C)[C@H](NC(=O)CC(O)C(CC(C)C)NC(=O)[C@H](Cc1cnc[nH]1)NC(=O)[C@H](Cc1ccccc1)NC(=O)[C@@H]1CCCN1C(C)=O)C(=O)N[C@@H](Cc1cnc[nH]1)C(=O)N[C@@H](CCCCN)C(=O)O` (stereo partly drawn) (Ac-PFH[X1]IHK-OH), half-maximal inhibition (IC50) was put at 0.04 µM. Still for that read-out and setting: as for `CC[C@H](C)[C@H](NC(=O)[C@H](CCCc1ccccc1)NC(=O)[C@H](Cc1c[nH]cn1)NC(=O)[C@H](Cc1cn(C=O)c2ccccc12)NC(=O)[C@@H]1CCCN1)C(=O)N[C@@H](Cc1cn(C=O)c2ccccc12)C(N)=O` (H-PW(For)H[hhPhe]IW(For)-NH2), the figure is 0.24 µM; as for H-PFHFFVYK-NH2, 100 µM; as for H-PHPFRFFVYK-OH, 200 µM.

As for `CC(C)[C@H](NC(=O)[C@H](CCCN)NC(=O)[C@H](Cc1c[nH]cn1)NC(=O)[C@H](Cc1ccccc1)NC(=O)[C@@H]1CCCN1)C(=O)N[C@@H](Cc1ccc(O)cc1)C(=O)N[C@@H](CCCCN)C(N)=O` (H-PFH[Orn]VYK-NH2), half-maximal inhibition (IC50) required 100 µM.

As for `CC[C@H](C)[C@H](NC(=O)[C@H](CCCc1ccccc1)NC(=O)[C@H](Cc1c[nH]cn1)NC(=O)[C@H](Cc1cn(C=O)c2ccccc12)NC(=O)[C@@H]1CCCN1)C(=O)N[C@@H](Cc1ccccc1)C(N)=O` (H-PW(For)H[hhPhe]IF-NH2), the IC50 worked out at 0.067 µM. On the same count and under the same terms, under `CC[C@H](C)[C@H](NC(=O)CC(O)C(CC(C)C)NC(=O)[C@H](Cc1cnc[nH]1)NC(=O)[C@H](Cc1ccccc1)NC(=O)[C@@H]1CCCN1C(=O)[C@H](Cc1cnc[nH]1)NC(=O)[C@@H]1CCCN1C(C)=O)C(=O)N[C@@H](Cc1cnc[nH]1)C(=O)N[C@@H](CCCCN)C(=O)O` (stereo partly drawn) (Ac-PHPFH[X1]IHK-OH) stands 0.02 µM; under H-PHPFHFFFVYK-OH [RIP], 5.2 µM; under `CC[C@H](C)[C@H](NC(=O)CC(O)C(CC(C)C)NC(=O)[C@H](Cc1cnc[nH]1)NC(=O)[C@H](Cc1ccccc1)NC(=O)[C@@H]1CCCN1C(=O)[C@H](Cc1cn(C=O)c2ccccc12)NC(=O)[C@@H]1CCCN1)C(=O)N[C@@H](Cc1cn(C=O)c2ccccc12)C(N)=O` (stereo partly drawn) (H-PW(For)PFH[X1]IW(For)-NH2), 0.016 µM. On to `CC[C@H](C)[C@H](NC(=O)CC(O)C(CC(C)C)NC(=O)[C@H](Cc1c[nH]cn1)NC(=O)[C@H](Cc1ccccc1)NC(=O)[C@@H]1CCCN1)C(=O)N[C@@H](Cc1c[nH]cn1)C(=O)N[C@@H](CCCCN)C(=O)O` (stereo partly drawn) (H-PFH[X1]IHK-OH), for which the midpoint of inhibition, the IC50, lay at 0.9 µM. Same read-out and setting: under `CC[C@H](C)[C@H](NC(=O)[C@H](CCCc1ccccc1)NC(=O)[C@H](Cc1c[nH]cn1)NC(=O)[C@H](Cc1ccccc1)NC(=O)[C@@H]1CCCN1C(=O)[C@H](Cc1cn(C=O)c2ccccc12)NC(=O)[C@@H]1CCCN1)C(=O)N[C@@H](Cc1cn(C=O)c2ccccc12)C(N)=O` (H-PW(For)PFH[hhPhe]IW(For)-NH2) stands 0.027 µM; under `CC[C@H](C)[C@H](NC(=O)[C@H](CCCc1ccccc1)NC(=O)[C@H](Cc1c[nH]cn1)NC(=O)[C@H](Cc1cn(C=O)c2ccccc12)NC(=O)[C@@H]1CCCN1C(=O)[C@H](Cc1cn(C=O)c2ccccc12)NC(=O)[C@@H]1CCCN1)C(=O)N[C@@H](Cc1ccccc1)C(N)=O` (H-PW(For)PW(For)H[hhPhe]IF-NH2), 0.03 µM; under `CC[C@H](C)[C@H](NC(=O)[C@H](CCCc1ccccc1)NC(=O)[C@H](Cc1c[nH]cn1)NC(=O)[C@H](Cc1ccccc1)NC(=O)[C@@H]1CCCN1C(=O)[C@H](Cc1c[nH]cn1)NC(=O)[C@@H]1CCCN1)C(=O)N[C@@H](Cc1ccccc1)C(N)=O` (H-PHPFH[hhPhe]IF-NH2), 0.03 µM. With `CC(C)[C@H](NC(=O)[C@H](Cc1ccccc1)NC[C@H](Cc1ccccc1)NC(=O)[C@H](Cc1cnc[nH]1)NC(=O)[C@H](Cc1ccccc1)NC(=O)[C@@H]1CCCN1C(=O)[C@H](N)Cc1cnc[nH]1)C(=O)N[C@@H](Cc1ccc(O)cc1)C(=O)O`, the midpoint of inhibition, the IC50, lay at 0.58 µM.

Regarding `CC(C)CC(NC(=O)[C@H](Cc1c[nH]cn1)NC(=O)[C@H](Cc1ccccc1)NC(=O)[C@@H]1CCCN1)C(O)CC(N)=O` (stereo partly drawn), the 50% inhibitory concentration (IC50) was found to be 68 µM. For `CC(C)[C@H](NC(=O)[C@@H](CCCc1ccccc1)NC(=O)[C@H](Cc1c[nH]cn1)NC(=O)[C@H](Cc1ccccc1)NC(=O)[C@@H]1CCCN1C(=O)[C@H](Cc1c[nH]cn1)NC(=O)[C@@H]1CCCN1)C(=O)N[C@@H](Cc1ccc(O)cc1)C(=O)N[C@@H](CCCCN)C(N)=O`, 0.027 µM corresponded to half-maximal inhibition (IC50).

In turn, `CC[C@H](C)[C@H](NC(=O)[C@H](CCCc1ccccc1)NC(=O)[C@H](Cc1cnc[nH]1)NC(=O)[C@H](Cc1ccccc1)NC(=O)[C@@H]1CCCN1C(=O)[C@H](Cc1cnc[nH]1)NC(=O)[C@@H]1CCCN1)C(=O)N[C@@H](Cc1cnc[nH]1)C(=O)N[C@@H](CCCCN)C(C)=O` (H-PHPFH[hhPhe]IH-X3) registered an IC50 of 0.03 µM. Still for that read-out and setting: as for `CC[C@H](C)[C@H](NC(=O)CC(O)C(CC(C)C)NC(=O)[C@H](Cc1ccccc1)NC(=O)[C@H](Cc1ccccc1)NC(=O)[C@@H]1CCCN1C(=O)[C@H](Cc1c[nH]cn1)NC(=O)[C@@H]1CCCN1)C(=O)NC(=O)[C@@H](N)Cc1ccccc1` (stereo partly drawn) (H-PHPFF[X1]-X2), the figure is 0.03 µM; as for `CC[C@H](C)[C@H](NC(=O)[C@H](CCCc1ccccc1)NC(=O)[C@H](Cc1cnc[nH]1)NC(=O)[C@H](Cc1ccccc1)NC(=O)[C@@H]1CCCN1C(C)=O)C(=O)N[C@@H](Cc1cnc[nH]1)C(=O)N[C@@H](CCCCN)C(C)=O` (Ac-PFH[hhPhe]IH-X3), 0.046 µM; as for `CCC[C@H](NC(=O)[C@H](Cc1c[nH]cn1)NC(=O)[C@H](Cc1ccccc1)NC(=O)[C@@H]1CCCN1C(=O)[C@H](Cc1c[nH]cn1)NC(=O)[C@@H]1CCCN1)C(=O)N[C@H](C(=O)NC(=O)[C@@H](N)Cc1ccccc1)[C@@H](C)CC` (H-PHPFH[Nva]-X2), greater than 1000 µM.

Compound `CC[C@H](C)[C@H](NC(=O)[C@H](CCCc1ccccc1)NC(=O)[C@H](Cc1c[nH]cn1)NC(=O)[C@H](Cc1cn(C=O)c2ccccc12)NC(=O)[C@@H]1CCCN1C(=O)[C@H](Cc1cn(C=O)c2ccccc12)NC(=O)[C@@H]1CCCN1)C(=O)N[C@@H](Cc1cn(C=O)c2ccccc12)C(N)=O` (H-PW(For)PW(For)H[hhPhe]IW(For)-NH2) had a half-inhibitory concentration (IC50) of 0.049 µM.

As for `CC[C@H](C)[C@H](NC(=O)CC(O)C(CC(C)C)NC(=O)[C@@H](N)Cc1ccccc1)C(=O)NC(=O)[C@@H](N)Cc1ccccc1` (stereo partly drawn), the 50% inhibitory concentration (IC50) was greater than 100 µM. The same measure, in the same setting: under `CC(C)C[C@H](NC(=O)[C@H](Cc1c[nH]cn1)NC(=O)[C@H](Cc1ccccc1)NC(=O)[C@@H]1CCCN1C(=O)[C@H](Cc1c[nH]cn1)NC(=O)[C@@H]1CCCN1)[C@@H](O)CC(N)=O` (H-PHPFH[Sta]-NH2) stands 0.9 µM.
